Results on 20 compounds are retold here after ChEMBL document CHEMBL3751816, “Design, synthesis and evaluation of acridine derivatives as multi-target Src and MEK kinase inhibitors for anti-tumor treatment” (Bioorg Med Chem, 2016).

Activity calls are given as the source filed them. No cut-off for these calls is given here.

The test system of one test is HepG2. Briefly: Cytotoxicity against human HepG2 cells after 48 hrs by MTT assay. In kind it is functional, cell-based. The note with it: HepG2, 48 h. An outline of the steps:
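HepG-2 cells in DMEM with 10% FBS, 37 °C, 5% CO2. Seeded at 5×10^5 cells/mL for 12 h, then medium removed. Compounds in DMSO diluted to final 0.01–50 µM (DMSO below 1%), triplicate per concentration, 48 h. MTT 4 h at 37 °C, formazan taken up in DMSO, A495 read.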
In general terms: Formazan colour is commonly taken as a measure of viable cells.

The test system of test [1] is K562. Briefly: Cytotoxicity against human K562 cells after 48 hrs by MTT assay. The note with it: K562, 48 h. Format: functional, cell-based. An outline of the steps:
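K562 cells in DMEM with 10% FBS, 37 °C, 5% CO2. Seeded at 7×10^5 cells/mL and held 12 h. Compounds in DMSO, diluted to final 0.01–50 µM (final DMSO below 1%), triplicate per concentration, 48 h. Then MTT 4 h at 37 °C, formazan dissolved in DMSO, absorbance read at 495 nm.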

Test [2] has as its system K562. Briefly: Induction of apoptosis in human K562 cells assessed as early cleavage of caspase-7 at 10 uM after 48 hrs by Western blot analysis. Format: functional, cell-based. An outline of the steps:
(§1)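 K562 cells treated 48 h at 37 °C. Lysed on ice 30 min (HEPES pH 7.9, KCl, EDTA, 0.1% NP-40, Na3VO4, NaF, protease inhibitors), then cleared at 12000 g, 4 °C. Protein measured by Bradford and equal amounts run on SDS–PAGE. Transferred to PVDF and immunoblotted for cleaved caspase-3, cleaved caspase-7 and cleaved PARP.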
A general note: In western blotting, separated proteins are transferred to a membrane and probed.

The subject of test [3] is K562. Briefly: Induction of apoptosis in human K562 cells assessed as late stage apoptotic cells at 5 uM after 48 hrs by annexin V-FITC staining (reference value: 0.23%). In kind it is functional.
Test [4] concerns the target Proto-oncogene tyrosine-protein kinase Src (Homo sapiens) (UniProt P12931). The experiment in a line: Inhibition of Src in human K562 cells assessed as decrease of AKT expression after 48 hrs by Western blot analysis. In kind it is cell-based. An outline of the steps: (§2)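 K562 cells treated at 0, 0.5, 2.5, 5 and 10 µM for 48 h at 37 °C. Lysed on ice 30 min in NP-40/HEPES pH 7.9 buffer with phosphatase and protease inhibitors, cleared at 12000 g. Bradford-normalized protein run on SDS–PAGE, transferred to PVDF, and probed for ERK and AKT.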

For test [5], the system named is K562. The experiment in a line: Induction of apoptosis in human K562 cells assessed as early stage apoptotic cells at 0.5 uM after 48 hrs by annexin V-FITC staining (reference value: 3.14%). Format: functional.
The next test has as its system Calf thymus DNA. The experiment in a line: Binding affinity to calf thymus DNA at 10 uM by UV-vis spectrophotometric titration analysis. In kind it is nucleic-acid assay. The note with it: Bos taurus.
Test [6] has as its target Proto-oncogene tyrosine-protein kinase Src (Homo sapiens) (UniProt P12931). Briefly: Inhibition of Src in human K562 cells assessed as decrease of ERK expression after 48 hrs by Western blot analysis. In kind it is cell-based. An outline of the steps: as §2
Test [7] concerns K562. Briefly: Induction of apoptosis in human K562 cells assessed as necrotic cells at 10 uM after 48 hrs by annexin V-FITC staining (reference value: 0.15%). Format: functional.
In test [8] the test system is K562. The experiment in a line: Inhibition of PI3K in human K562 cells assessed as decrease of AKT expression after 48 hrs by Western blot analysis. In kind it is cell-based. An outline of the steps:
as §2

The subject of test [9] is K562. Briefly: Induction of apoptosis in human K562 cells assessed as late stage apoptotic cells at 10 uM after 48 hrs by annexin V-FITC staining (reference value: 0.23%). Format: functional.
In test [10] the test system is K562. The experiment in a line: Induction of apoptosis in human K562 cells assessed as early stage apoptotic cells at 10 uM after 48 hrs by annexin V-FITC staining (reference value: 3.14%). In kind it is functional.
The target in test [11] is T1, Dual specificity mitogen-activated protein kinase kinase; MEK1/2 (Homo sapiens) (UniProt P36507+Q02750). Briefly: Inhibition of MEK (unknown origin) at 10 uM after 15 mins by luminescence assay. An outline of the steps:
(§3)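 Contract-run kinase assay. Enzyme, substrate, ATP and compound (10 µM, in 2.5% DMSO) mixed in pH 7.0 buffer: 50 mM HEPES/NaOH, 0.02% NaN3, 0.01% BSA, orthovanadate, 5 mM MgCl2, 1 mM DTT. Incubated 15 min at room temperature. Detection with streptavidin-XL665 plus TK antibody europium cryptate in KF/EDTA buffer. […]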

Test [12] has as its system K562. Briefly: Inhibition of PI3K in human K562 cells assessed as decrease of ERK expression after 48 hrs by Western blot analysis. Format: cell-based. An outline of the steps: as §2
Test [13] has as its system K562. The experiment in a line: Induction of apoptosis in human K562 cells assessed as live cells at 5 uM after 48 hrs by annexin V-FITC staining (reference value: 96.49%). Format: functional.
In test [14] the test system is K562. The experiment in a line: Induction of apoptosis in human K562 cells after 48 hrs by annexin V-FITC staining. In kind it is functional, cell-based.
The test system of test [15] is K562. Briefly: Induction of apoptosis in human K562 cells assessed as late stage apoptotic cells at 0.5 uM after 48 hrs by annexin V-FITC staining (reference value: 0.23%). In kind it is functional.
Test [16] addresses T1, Dual specificity mitogen-activated protein kinase kinase; MEK1/2 (Homo sapiens). Briefly: Inhibition of MEK in human K562 cells assessed as decrease of ERK expression after 48 hrs by Western blot analysis. In kind it is cell-based. An outline of the steps:
as §2

In test [17] the test system is K562. Briefly: Induction of apoptosis in human K562 cells assessed as necrotic cells at 5 uM after 48 hrs by annexin V-FITC staining (reference value: 0.15%). In kind it is functional.
For test [18], the target named is T1, Dual specificity mitogen-activated protein kinase kinase; MEK1/2 (Homo sapiens). The experiment in a line: Inhibition of MEK in human K562 cells assessed as decrease of AKT expression after 48 hrs by Western blot analysis. Format: cell-based. An outline of the steps: as §2
Test [19] relates to K562. Briefly: Induction of apoptosis in human K562 cells assessed as necrotic cells at 0.5 uM after 48 hrs by annexin V-FITC staining (reference value: 0.15%). In kind it is functional.
The test system of test [20] is K562. Briefly: Induction of apoptosis in human K562 cells assessed as early cleavage of PARP at 10 uM after 48 hrs by Western blot analysis. In kind it is functional, cell-based. An outline of the steps:
as §1

Test [21] relates to K562. Briefly: Induction of apoptosis in human K562 cells assessed as live cells at 10 uM after 48 hrs by annexin V-FITC staining (reference value: 96.49%). Format: functional.
The species entered for a further test is Homo sapiens. Briefly: Inhibition of PI3K (unknown origin) at 10 uM after 15 mins by luminescence assay.
Test [22] concerns K562. The experiment in a line: Induction of apoptosis in human K562 cells assessed as live cells at 0.5 uM after 48 hrs by annexin V-FITC staining (reference value: 96.49%). In kind it is functional.
In test [23] the test system is K562. Briefly: Induction of apoptosis in human K562 cells assessed as early stage apoptotic cells at 5 uM after 48 hrs by annexin V-FITC staining (reference value: 3.14%). In kind it is functional.
For test [24], the system named is K562. Briefly: Induction of apoptosis in human K562 cells assessed as early cleavage of caspase-3 at 10 uM after 48 hrs by Western blot analysis. Format: functional, cell-based. An outline of the steps: as §1
The target of test [25] is Proto-oncogene tyrosine-protein kinase Src (Homo sapiens) (UniProt P12931). Briefly: Inhibition of Src (unknown origin) at 10 uM after 15 mins by luminescence assay. An outline of the steps: as §3
Sequence of Proto-oncogene tyrosine-protein kinase Src (Homo sapiens) (P12931 2-536 limits assumed): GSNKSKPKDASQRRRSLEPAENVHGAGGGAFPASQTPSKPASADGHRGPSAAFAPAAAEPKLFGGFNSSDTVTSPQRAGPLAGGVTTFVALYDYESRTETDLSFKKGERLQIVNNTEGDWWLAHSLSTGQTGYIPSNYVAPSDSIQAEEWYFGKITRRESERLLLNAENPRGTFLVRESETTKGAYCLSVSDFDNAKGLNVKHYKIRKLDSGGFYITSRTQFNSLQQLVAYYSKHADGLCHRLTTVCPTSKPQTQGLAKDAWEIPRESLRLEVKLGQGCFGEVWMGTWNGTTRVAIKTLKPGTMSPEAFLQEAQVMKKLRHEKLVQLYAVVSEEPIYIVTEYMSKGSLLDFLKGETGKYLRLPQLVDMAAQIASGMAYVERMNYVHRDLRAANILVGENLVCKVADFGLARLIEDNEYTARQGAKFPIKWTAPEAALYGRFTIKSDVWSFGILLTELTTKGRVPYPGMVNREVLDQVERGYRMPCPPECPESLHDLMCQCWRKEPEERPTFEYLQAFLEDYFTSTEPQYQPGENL

T1 sequence (P36507 whole entry, looked up): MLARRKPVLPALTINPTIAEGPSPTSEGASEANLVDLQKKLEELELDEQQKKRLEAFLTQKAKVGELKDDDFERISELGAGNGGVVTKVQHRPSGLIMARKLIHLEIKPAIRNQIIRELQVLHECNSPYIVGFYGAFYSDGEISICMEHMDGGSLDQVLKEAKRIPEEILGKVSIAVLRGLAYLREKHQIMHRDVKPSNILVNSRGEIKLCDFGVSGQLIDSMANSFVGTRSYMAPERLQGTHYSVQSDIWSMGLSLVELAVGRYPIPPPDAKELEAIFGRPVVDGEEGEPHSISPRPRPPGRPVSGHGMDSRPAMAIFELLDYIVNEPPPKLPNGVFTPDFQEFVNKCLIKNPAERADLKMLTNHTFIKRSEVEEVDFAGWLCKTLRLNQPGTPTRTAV
T1 sequence (Q02750 whole entry, looked up): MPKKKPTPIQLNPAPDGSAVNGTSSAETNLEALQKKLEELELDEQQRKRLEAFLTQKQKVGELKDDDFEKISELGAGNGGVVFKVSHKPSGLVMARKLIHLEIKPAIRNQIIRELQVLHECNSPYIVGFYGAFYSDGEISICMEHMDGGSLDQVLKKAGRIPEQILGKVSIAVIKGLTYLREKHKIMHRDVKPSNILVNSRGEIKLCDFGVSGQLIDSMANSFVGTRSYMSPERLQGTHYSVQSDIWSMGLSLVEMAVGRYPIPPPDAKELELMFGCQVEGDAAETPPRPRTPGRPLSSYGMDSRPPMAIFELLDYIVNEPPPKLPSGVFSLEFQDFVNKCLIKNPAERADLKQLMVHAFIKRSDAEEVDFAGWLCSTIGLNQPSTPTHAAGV

As a reminder, the IC50 is the concentration that inhibits the measured activity by half. The low end stands for greater potency, the high end for weaker potency. Turning to `Cc1ccc(NC(=O)c2ccc(CN3CCN(C)CC3)cc2)cc1Nc1nccc(-c2cccnc2)n1` [IMATINIB], the values for the IC50 in the test with HepG2 and with K562 [1] were over 25 µM and 0.53 µM, respectively.
As to `O=C(Nc1ccccc1)Nc1ccc(Nc2c3ccccc3nc3cc([N+](=O)[O-])ccc23)cc1`, the IC50 turned out to be 19.8 µM in the test with HepG2 and 3.3 µM in the test with K562 [1].
In the case of `CCc1ccc(NC(=O)Nc2ccc(Nc3c4ccccc4nc4cc([N+](=O)[O-])ccc34)cc2)cc1`, the IC50 with HepG2 was 14.8 µM; in the test with K562 [1], 1.86 µM.
With `COc1ccc(NC(=O)Nc2ccc(Nc3c4ccccc4nc4cc([N+](=O)[O-])ccc34)cc2)cc1`, the IC50 in the test on HepG2 was over 25 µM; in the test with K562 [1], 7.68 µM.
`COc1cccc2c(Nc3ccc(NC(=O)Nc4ccccc4)cc3)c3ccc([N+](=O)[O-])cc3nc12`: the concentration for half-maximal inhibition (IC50) in the test with HepG2 came out at 17.6 µM; with K562 [1] it was 2.58 µM.
The matching figures for `COc1cccc2c(Nc3ccc(NC(=O)Nc4cccc(C(F)(F)F)c4)cc3)c3ccccc3nc12`: 13.1 µM and 1.93 µM.
The like results for `COc1cccc2c(Nc3ccc(NC(=O)Nc4ccccc4)cc3)c3ccccc3nc12` were, in that order, 6.12 µM and 0.49 µM.
On to `CCc1cccc(NC(=O)Nc2ccc(Nc3c4ccccc4nc4cc([N+](=O)[O-])ccc34)cc2)c1`, for which the IC50 was determined as 22.7 µM with HepG2 and 8.92 µM with K562 [1].
The matching figures for `COc1ccc2nc3cc(Cl)ccc3c(Nc3ccccc3OC)c2c1`: over 50 µM and 5.8 µM.
The matching figures for `COc1ccc2nc3cc(Cl)ccc3c(Nc3ccc(NC(=O)Nc4ccccc4)cc3)c2c1`: 9.56 µM and 3.42 µM.
The like results for `CCCc1ccc(NC(=O)Nc2ccc(Nc3c4ccccc4nc4cc([N+](=O)[O-])ccc34)cc2)cc1` were, in that order, 14.4 µM and 1.56 µM.
For `O=C(Nc1ccc(Nc2c3ccccc3nc3cc([N+](=O)[O-])ccc23)cc1)Nc1cccc(Cl)c1`, the figures for the IC50 in the test on HepG2 and with K562 [1] were over 25 µM and 13.9 µM, respectively.
The matching figures for `O=C(Nc1ccc(Nc2c3ccccc3nc3cc([N+](=O)[O-])ccc23)cc1)Nc1cccc(F)c1`: over 25 µM and 11.1 µM.
The matching figures for `CCCCc1ccc(NC(=O)Nc2ccc(Nc3c4ccccc4nc4cc([N+](=O)[O-])ccc34)cc2)cc1`: 14 µM and 1.23 µM.
The matching figures for `COc1cccc(NC(=O)Nc2ccc(Nc3c4ccccc4nc4cc([N+](=O)[O-])ccc34)cc2)c1`: 22.3 µM and 4.55 µM.
As to `COc1ccccc1NC(=O)Nc1ccc(Nc2c3ccccc3nc3cc([N+](=O)[O-])ccc23)cc1`, the IC50 with HepG2 came out at 19.4 µM; with K562 [1], 4.51 µM.
On to `O=C(Nc1ccc(Nc2c3ccccc3nc3cc([N+](=O)[O-])ccc23)cc1)Nc1cccc(C(F)(F)F)c1`, for which the IC50 was over 25 µM in the test on HepG2 and 1.2 µM in the test on K562 [1].
As for `COc1ccc2nc3cc([N+](=O)[O-])ccc3c(Nc3ccc(NC(=O)Nc4ccccc4)cc3)c2c1`, the IC50 in the test with HepG2 was over 25 µM; in the test on K562 [1], 3.79 µM.
The matching figures for `Cc1cccc(NC(=O)Nc2ccc(Nc3c4ccccc4nc4cc([N+](=O)[O-])ccc34)cc2)c1`: over 25 µM and 11.6 µM.
By inhibition is commonly meant the relative decrease from the control value, in per cent. As to `COc1ccc2c(Nc3ccc(NC(=O)Nc4ccccc4)cc3)c3ccccc3nc2c1`, the outcome with K562 [2], with K562 [20] and with K562 [24] was Active. The Activity is 0.23% in the test with K562 [3]; 6.13% in the test with K562 [5]; 0.083 M⁻¹ with Calf thymus DNA; 0.73% with K562 [7]; 6.45% in the test on K562 [9]; 54.98% with K562 [10]. In addition, the Activity in the test with K562 [13] is 85.42%; in the test on K562 [14] it was “Dose-dependent effect”; in the test with K562 [15] it was 0.1%; in the test on K562 [17], 0.3%; with K562 [19], 0.15%; in the test with K562 [21], 37.83%. Besides, the Activity was 96.6% with K562 [22] and 14.05% in the test on K562 [23]. The inhibition entry is “Dose-dependent effect” in test [4]; “Dose-dependent effect” in test [6]; “Dose-dependent effect” in the test on K562 [8]; 43.2% in [11]; “Dose-dependent effect” in the test with K562 [12]; “Dose-dependent effect” in test [16]. In addition, the inhibition result in test [18] is “Dose-dependent effect”; in the test listed under Homo sapiens, 44.4%; in test [25] it was 59.7%. Besides, the IC50 in the test on HepG2 came out at 9.41 µM; in the test on K562 [1], 4.08 µM.
